Assay results collected from several papers.
Target: Mitogen-activated protein kinase 7 (MAPK7, Homo sapiens, UniProt Q13164)

`Nc1ncc2c(n1)-c1c([nH]c3ccc(C#CC4CC4)cc13)CCCC2` has a remaining binding of 85% (binding, competition with immobilised ligand; 1 µM).
For `COc1ccc2c(O[C@@H]3C[C@H]4C(=O)N[C@]5(C(=O)O)CC5/C=C\CCCCC[C@H](NC(=O)OC5CCCC5)C(=O)N4C3)cc(-c3csc(NC(=O)C(C)C)n3)nc2c1C` (some centres unmarked), the remaining binding was 100% (cell-free assay, competition with immobilised ligand; 1 µM).
For `C[C@@H](c1ccc(-n2cnc3c(N)ncnc32)cc1)N1CCc2nn(C)c(Cc3ccccc3)c2C1=O`, the remaining binding was 89% (binding, competition with immobilised ligand; 0.1 µM).
For `CN(C)C(=O)Cn1cc(-c2nc([C@@](C)(c3ccc(-c4cnc(N)nc4)cc3)C3CC3)no2)cn1`, the remaining binding was 90% (cell-free assay, competition with immobilised ligand; 1 µM).
For `Cc1cnc(Nc2ccc(C(=O)N3CCC(N4CCCC4)CC3)cc2)nc1-c1cc2ccccc2s1`, the remaining binding was 21% (binding, competition with immobilised ligand; 1 µM).
The remaining binding of `C[C@@]1(Cc2ccc(C#N)cc2)C(=O)N(c2cc(Cl)cc(Cl)c2)c2ncc(C(=O)NC3(c4nc(C5CCC5)no4)CC3)n21` is reported as 100% (cell-free assay, competition with immobilised ligand; 1 µM).
With `C[C@@H]1CCN(c2nccc(-c3cnn4ncccc34)n2)C1` the remaining binding was 100% (binding; 1 µM).
For `CNC(=O)Nc1ccc2c(c1)[C@@]1(CC2)OC(=O)N(CC(=O)N(Cc2ccc(F)cc2)[C@@H](C)C(F)(F)F)C1=O`, the remaining binding was 85% (cell-free assay, competition with immobilised ligand; 1 µM).
With `COc1cnc(Nc2cccc(S(N)(=O)=O)c2)nc1N1CCN(c2ccccc2)CC1` the remaining binding was 100% (binding, competition with immobilised ligand; 1 µM).
`O=C(NS(=O)(=O)c1ccc(NCC2CCOCC2)c([N+](=O)[O-])c1)c1ccc(N2CCN(Cc3ccc(C(F)(F)F)cc3-c3ccc(Cl)cc3)CC2)cc1Oc1cnc2[nH]ccc2c1` has a remaining binding of 100% (cell-free assay, competition with immobilised ligand; 1 µM).
With `C=CC(=O)N1CCC(C(=O)NCC(=O)N2CCN(c3nc(-c4cnc(N)nc4C(F)F)nc(N4CCOCC4)n3)CC2)CC1` the remaining binding was 100% (binding, competition with immobilised ligand; 1 µM).
The remaining binding of `CNC(=O)[C@@H]1CC[C@@H](n2c(-c3ccc4cnccc4c3)nc3ccc(C(=O)NCc4cccc(C(N)=O)c4)cc32)C1` is reported as 100% (binding, competition with immobilised ligand; 1 µM).
`CN(CCCC(F)(F)F)c1nccc(-c2cnn3ncccc23)n1` gave a remaining binding of 100% (binding; 1 µM).
For `O=C(c1ccc(Nc2ncc(Cl)c(-c3cc4ccccc4s3)n2)cc1)N1CCC(N2CCCC2)CC1`, the remaining binding was 60% (binding, competition with immobilised ligand; 1 µM).
With `CC1CCCN1c1nccc(-c2cnn3ncccc23)n1` (centres unmarked) the remaining binding was 100% (binding; 1 µM).
`O=C(c1ccc(Nc2nccc(-c3cc4ccccc4s3)n2)cc1)N1CCC(N2CCCC2)CC1` has a remaining binding of 100% (binding, competition with immobilised ligand; 1 µM).
For `CN([C@@H]1CCc2c(CC(=O)O)c3ccccc3n2C1)S(=O)(=O)c1ccc(F)cc1`, the remaining binding was 100% (cell-free assay, competition with immobilised ligand; 1 µM).
With `N[C@@H]1CCN(c2nccc(-c3cnn4ncccc34)n2)C1` the remaining binding was 100% (binding; 1 µM).
`O=C(NCC1CCOCC1)c1n[nH]cc1NC(=O)c1c(F)cccc1F` has a remaining binding of 90% (binding, competition with immobilised ligand; 1 µM).
`Cc1cnn2ncc(-c3ccnc(N(C)C)n3)c2c1` gave a remaining binding of 96% (binding; 1 µM).
The remaining binding of `N#Cc1ccc(Nc2ccc3[nH]c(=O)[nH]c3c2)c(Cl)c1` is reported as 100% (cell-free assay, competition with immobilised ligand; 1 µM).
With `F[C@@H]1CCN(c2nccc(-c3cnn4ncccc34)n2)C1` the remaining binding was 100% (binding; 1 µM).
With `c1cncc(-c2cccc(Nc3nccc(NC4CCCCC4)n3)c2)c1` the remaining binding was 92% (binding, competition with immobilised ligand; 10 µM).
